{
  "source": "paper PMC6287896",
  "about": "(Anti-Cancer Drugs, 2018)",
  "key": {"PC-3 cells": {"tested_on": "PC-3 cells", "assay": "WST-1 assay for cell viability and cytotoxicity", "format": "cell-based, human", "conditions": "23.4 mmol/l, 4 day incubation, read up to 8 h, P≤0.01"}, "Plasma stability": {"assay": "Plasma stability", "format": "in vitro ADME", "conditions": "over 2 h", "in_short": "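Human plasma was spiked with test compound and incubated separately at 25 and 37°C. Drug levels were measured over 120 min.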"}, "DU-145 cells": {"tested_on": "DU-145 cells", "assay": "WST-1 assay for cell viability and cytotoxicity", "format": "cell-based, human", "conditions": "23.4 mmol/l, 4 day incubation, read up to 8 h, P≤0.01"}, "[1]": {"assay": "Dose-response: serum markers of organ function", "format": "in vivo, mouse", "in_short": "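Mice were dosed intravenously with vehicle or 50, 100 or 200 mg/kg test compound (six per group). They were euthanised by CO2 with cervical dislocation at 6 or 18 h, and blood and tissue were collected. Serum AST, GGT, CRP and troponin I were measured by colorimetric assays to assess liver, kidney and heart function. Tissues were examined for gross pathology.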"}, "[2]": {"assay": "Acute toxicity, oral up and down procedure", "format": "in vivo, mouse", "conditions": "2000 mg/kg, monitored 48 h, repeated twice on other animals"}, "Tissue levels": {"assay": "Tissue levels", "format": "in vivo", "conditions": "mouse heart, liver, kidney, brain; up to 24 h; i.v. and oral", "in_short": "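After intravenous or oral dosing, liver, kidney, heart and brain were collected at sacrifice. Tissue was homogenised in ice-cold 0.1% acetic acid (10 ml/g) and centrifuged. Acetonitrile/methanol was added to the supernatant, followed by vortexing, centrifugation, evaporation and reconstitution in 0.1% acetic acid. Samples were quantified by LC–MS/MS (SRM 240.100→110.054) against spiked blank-tissue calibrants.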"}, "[3]": {"tested_on": "DU-145 prostate carcinoma cells", "assay": "DU-145 xenografts in athymic nude mice", "format": "in vivo, mouse", "conditions": "30 days"}, "[4]": {"assay": "Plasma pharmacokinetics and bioavailability after intravenous and oral dosing", "format": "in vivo", "conditions": "mouse, other: oral gavage and intravenous bolus", "in_short": "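Mice were dosed by intravenous bolus or oral gavage, with plasma sampled over 24 h and one sacrifice per time point. Plasma was protein-precipitated with acetonitrile/methanol, evaporated and reconstituted in 0.1% acetic acid. Quantitation was by C18 UHPLC–tandem MS with heated ESI and positive-mode SRM (240.100→110.054), against spiked mouse plasma calibrants. Half-life was taken from concentration–time profiles.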"}, "[5]": {"conditions": "intravenous 50, 100 or 200 mg/kg, 6 or 18 h"}},
  "data": [
    {"compound": "C[C@@H]1C[C@@H](n2cnc(C(N)=O)c2N)[C@H](O)[C@H]1O", "note": "[ICA-1s, 5-amino-1-((1R,2S,3S,4R)-2,3-dihydroxy-4-methylcyclopentyl)-1H-imidazole-4-carboxamide]", "values": [
      {"measurement": "in-vitro cytotoxicity (WST-1, absorbance at 450 nm)", "setting": "PC-3 cells", "value": "significant cytotoxicity"},
      {"measurement": "stability in human plasma", "setting": "Plasma stability; 25°C (ambient)", "value": "stable"},
      {"measurement": "stability in human plasma", "setting": "Plasma stability; 37°C", "value": "stable"},
      {"measurement": "in-vitro cytotoxicity (WST-1, absorbance at 450 nm)", "setting": "DU-145 cells", "value": "significant cytotoxicity"},
      {"measurement": "serum CRP versus control", "setting": "[1]; intravenous 200 mg/kg, 6 h after treatment, P=0.033", "value": "significant rise"},
      {"measurement": "serum AST versus control", "setting": "[1]; [5]", "value": "no significant difference"},
      {"measurement": "serum GGT versus control", "setting": "[1]; [5]", "value": "no significant difference"},
      {"measurement": "serum troponin I versus control", "setting": "[1]; [5]", "value": "no significant difference"},
      {"measurement": "serum CRP versus control, all other readings", "setting": "[1]; intravenous 50, 100 or 200 mg/kg, 6 or 18 h, other than 200 mg/kg at 6 h", "value": "no significant difference"},
      {"measurement": "acute toxicity outcome at highest dose of the UDP", "setting": "[2]", "value": "survived with no observable adverse reaction"},
      {"measurement": "accumulation in major organs (tissue levels)", "setting": "Tissue levels", "value": "did not appear to indicate accumulation"},
      {"measurement": "average tumor size of treated xenografts", "setting": "[3]; 100 mg/kg subcutaneous daily, untreated 156.4 mm^2", "value": 76.8, "unit": "mm^2"},
      {"measurement": "tumor growth rate relative to untreated tumors", "setting": "[3]; DU-145 xenografts, treated vs untreated", "value": "almost half the rate"},
      {"measurement": "half-life", "setting": "[4]", "value": 5.7, "unit": "h"}
    ]}
  ]
}
